≈ marks a conversion by molar mass, not a printed value. Calls of active or inactive are those of the source. The rule behind the calls is not given here.
Experiments:
[1] = system: Mycobacterium tuberculosis; experiment: Antimycobacterial activity against Mycobacterium tuberculosis H37Rv; format: functional
Outline: (§1)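 Microplate Alamar blue assay (MABA) on Mtb H37Rv. MIC reported as the average of two to three independent experiments.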

[2] = system: Vero; experiment: (§2) Cytotoxicity against african green monkey Vero cells after 72 hrs; format: cell-based, Chlorocebus sabaeus; settings: Chlorocebus sabaeus, Vero, 72 h
[3] = system: Mycobacterium tuberculosis; experiment: Antimycobacterial activity against Mycobacterium tuberculosis H37Rv expressing pFCA-luxAB after 10 days by low-oxygen recovery assay; format: functional; settings: 240 h
Outline: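 Low oxygen recovery assay (LORA): a luminescence-based read-out of activity against non-replicating Mtb under oxygen-deprived conditions. MIC averaged over two to three independent experiments.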

[4] = system: Mycobacterium tuberculosis; experiment: Antimycobacterial activity against Mycobacterium tuberculosis H37Rv after […] by microplate alamar; format: functional; outline: as §1
[5] = as §2; format: cell-based, Chlorocebus sabaeus; settings: chlorocebus sabaeus, Vero cells; read-out: MIC
[6] = system: Staphylococcus aureus; experiment: Antimicrobial activity against Staphylococcus aureus; format: functional
[7] = system: Mycolicibacterium smegmatis; experiment: Antimicrobial activity against Mycobacterium smegmatis; format: functional
[8] = system: Escherichia coli; experiment: Antimicrobial activity against Escherichia coli; format: functional
[9] = system: Candida albicans; experiment: Antimicrobial activity against Candida albicans; format: functional
[10] = system: Toxoplasma gondii; experiment: Antimicrobial activity against Toxoplasma gondii; format: functional, organism-based

| SMILES | IC50 [2] [µM] | MIC [3] [µM] | MIC [4] [µM] | other results |
| --- | --- | --- | --- | --- |
| OC(c1cc(C(F)(F)F)nc2c(C(F)(F)F)cccc12)C1CCCCN1 (stereo not drawn) [MEFLOQUINE] | – | – | – | MIC [1]: 13 µM (≈ 4.92 µg/mL) |
| CCOC(=O)c1cc(-c2cccc(Oc3cccc(C(F)(F)F)c3)c2)on1 | > 128 | 10.5 (≈ 3.96 µg/mL) | 1 (≈ 0.377 µg/mL) | – |
| CCOC(=O)c1cc(-c2cccc(OCc3cc(F)ccc3Cl)c2)on1 | – | 15.1 (≈ 5.67 µg/mL) | 0.9 (≈ 0.338 µg/mL) | – |
| CCOC(=O)c1cc(-c2cccc(OCc3cccc(OC)c3)c2)on1 | > 128 | 26.7 (≈ 9.44 µg/mL) | 2.1 (≈ 0.742 µg/mL) | – |
| CCOC(=O)c1cc(-c2cccc(OCc3ccc(F)cc3F)c2)on1 | > 128 | 15.7 (≈ 5.64 µg/mL) | 1 (≈ 0.359 µg/mL) | – |
| CCOC(=O)c1cc(-c2cccc(OCc3c(F)ccc(F)c3F)c2)on1 | – | 10.9 (≈ 4.11 µg/mL) | 1 (≈ 0.377 µg/mL) | – |
| CCOC(=O)c1cc(-c2cccc(OCc3ccc(F)cc3)c2)on1 | – | 24 (≈ 8.19 µg/mL) | 1.8 (≈ 0.614 µg/mL) | – |
| CCOC(=O)c1cc(-c2cccc(OCc3cc(F)cc(F)c3)c2)on1 | > 128 | 16.6 (≈ 5.96 µg/mL) | 4.4 (≈ 1.58 µg/mL) | – |
| CCOC(=O)c1cc(-c2cccc(OCc3c(F)cccc3F)c2)on1 | > 128 | 12.8 (≈ 4.6 µg/mL) | 1.2 (≈ 0.431 µg/mL) | – |
| NNC(=O)c1ccncc1 [ISONIAZID] | – | > 128 | 0.5 (≈ 0.0686 µg/mL) | MCC at 72 h [5]: > 128 µM |
| CCOC(=O)c1cc(-c2cccc(OCc3cccc(OC(F)(F)F)c3)c2)on1 | 101 | 13.1 (≈ 5.34 µg/mL) | 0.7 (≈ 0.285 µg/mL) | – |
| CCOC(=O)c1cc(-c2cccc(NCc3cccc(C(F)(F)F)c3)c2)on1 | > 128 | 15.3 (≈ 5.97 µg/mL) | 1.1 (≈ 0.429 µg/mL) | – |
| CCOC(=O)c1cc(-c2cccc(OCc3cccc(C(F)(F)F)c3)c2)on1 | > 128 | 8 (≈ 3.13 µg/mL) | 0.6 (≈ 0.235 µg/mL) | MIC [6]: > 100 µM; MIC [7]: > 100 µM; MIC [8]: > 100 µM; MIC [9]: > 100 µM; Activity [10]: inactive |
| CCOC(=O)c1cc(-c2cccc(OCc3cccc(C)c3)c2)on1 | > 128 | 14.9 (≈ 5.03 µg/mL) | 1.2 (≈ 0.405 µg/mL) | – |
| CCOC(=O)c1cc(-c2cccc(OCc3cccc(C#N)c3)c2)on1 | > 128 | 26.5 (≈ 9.23 µg/mL) | 0.6 (≈ 0.209 µg/mL) | – |
| CO[C@H]1/C=C/O[C@@]2(C)Oc3c(C)c(O)c4c(O)c(c(/C=N/N5CCN(C)CC5)c(O)c4c3C2=O)NC(=O)/C(C)=C\C=C\[C@H](C)[C@H](O)[C@@H](C)[C@@H](O)[C@@H](C)[C@H](OC(C)=O)[C@@H]1C [RIFAMPIN] | – | 1.9 (≈ 1.56 µg/mL) | 0.1 (≈ 0.0823 µg/mL) | – |
| O=[N+]([O-])c1cn2c(n1)OC[C@@H](OCc1ccc(OC(F)(F)F)cc1)C2 [PRETOMANID] | – | 3.8 (≈ 1.37 µg/mL) | 0.3 (≈ 0.108 µg/mL) | – |
| CCOC(=O)c1cc(-c2ccc(NCc3cccc(C(F)(F)F)c3)cc2)on1 | > 128 | 6.3 (≈ 2.46 µg/mL) | 0.6 (≈ 0.234 µg/mL) | – |
| CCOC(=O)c1cc(-c2cccc(OCc3ccc(F)c(F)c3)c2)[nH]n1 | – | > 128 | 32 (≈ 11.5 µg/mL) | – |
| CCOC(=O)c1cc(-c2cccc(OCc3cccc(Cl)c3)c2)on1 | > 128 | 10.8 (≈ 3.86 µg/mL) | 1 (≈ 0.358 µg/mL) | – |
| CCOC(=O)c1cc(-c2cccc(OCc3ccccc3[N+](=O)[O-])c2)on1 | > 128 | 25.8 (≈ 9.5 µg/mL) | 1.5 (≈ 0.553 µg/mL) | – |
| CCOC(=O)c1cc(-c2cccc(OCc3cccc(F)c3F)c2)on1 | > 128 | 26.8 (≈ 9.63 µg/mL) | 1.6 (≈ 0.575 µg/mL) | – |
| CCOC(=O)c1cc(-c2cccc(O)c2)on1 | – | 114 (≈ 26.6 µg/mL) | 7.3 (≈ 1.7 µg/mL) | – |

| SMILES | IC50 [2] [µM] | MIC [3] [µM] | MIC [4] [µM] | other results |
| --- | --- | --- | --- | --- |
| CCOC(=O)c1cc(/C=C/c2cccc(C(F)(F)F)c2)on1 | – | – | – | MIC [1]: 0.73 µM (≈ 0.227 µg/mL) |
| CCOC(=O)c1cc(-c2cccc(OCc3ccc(F)c(F)c3)c2)on1 | > 128 | 19.2 (≈ 6.9 µg/mL) | 0.6 (≈ 0.216 µg/mL) | – |
| CCOC(=O)c1cc(-c2cccc(OCc3cccc([N+](=O)[O-])c3)c2)on1 | > 128 | 8.7 (≈ 3.2 µg/mL) | 0.6 (≈ 0.221 µg/mL) | – |
| CCOC(=O)c1cc(-c2cccc(OCc3ccc(F)c(F)c3F)c2)on1 | > 128 | 12.6 (≈ 4.75 µg/mL) | 0.9 (≈ 0.34 µg/mL) | – |
| CCOC(=O)c1cc(-c2cccc(OCc3ccccc3)c2)on1 | > 128 | 41.5 (≈ 13.4 µg/mL) | 1.2 (≈ 0.388 µg/mL) | – |
| CCOC(=O)c1cc(-c2cccc(OCc3cccc(N)c3)c2)on1 | > 128 | 25.8 (≈ 8.73 µg/mL) | 1.5 (≈ 0.508 µg/mL) | – |
| CCOC(=O)c1cc(-c2cccc(OCc3ccccc3F)c2)on1 | – | 19.1 (≈ 6.52 µg/mL) | 1.1 (≈ 0.375 µg/mL) | – |
| CCOC(=O)c1cc(-c2cccc(OCc3ccc(Cl)c(Cl)c3)c2)on1 | – | 10.6 (≈ 4.16 µg/mL) | 2.7 (≈ 1.06 µg/mL) | – |
| CCOC(=O)c1cc(-c2cccc(OCc3ccccc3C(F)(F)F)c2)on1 | > 128 | 34.8 (≈ 13.6 µg/mL) | 1.5 (≈ 0.587 µg/mL) | – |
| CCOC(=O)c1cc(-c2ccc(C(O)c3cccc(OC)c3)cc2)on1 (stereo not drawn) | – | 23.9 (≈ 8.45 µg/mL) | 2.8 (≈ 0.989 µg/mL) | – |
| CCOC(=O)c1cc(-c2cccc(NC(=O)c3cccc(C(F)(F)F)c3)c2)on1 | > 128 | 28.3 (≈ 11.4 µg/mL) | 1.4 (≈ 0.566 µg/mL) | – |
| CCOC(=O)c1cc(-c2cccc(OCc3cccc(C(F)(F)F)c3F)c2)on1 | > 128 | 7 (≈ 2.87 µg/mL) | 0.6 (≈ 0.246 µg/mL) | – |
| CCOC(=O)c1cc(-c2cccc(OCc3cccc(C(=O)N4CCOCC4)c3)c2)on1 | > 128 | > 128 | > 128 | – |
| CCOC(=O)c1ccc(COc2cccc(-c3cc(C(=O)OCC)no3)c2)cc1 | > 128 | 32.7 (≈ 12.9 µg/mL) | 0.4 (≈ 0.158 µg/mL) | – |
| CCOC(=O)c1cc(-c2cccc(OCc3cccc(Br)c3)c2)on1 | > 128 | 12.7 (≈ 5.11 µg/mL) | 0.8 (≈ 0.322 µg/mL) | – |
| CCOC(=O)c1cc(-c2cccc(OCC(=O)N3CCOCC3)c2)on1 | – | 48.9 (≈ 17.6 µg/mL) | 13.8 (≈ 4.97 µg/mL) | – |
| CCOC(=O)c1cc(-c2cccc(OCc3cccc(F)c3)c2)on1 | > 128 | 18.9 (≈ 6.45 µg/mL) | 0.8 (≈ 0.273 µg/mL) | – |
| CCOC(=O)c1cc(-c2cccc(OCc3ccc(C(F)(F)F)cc3)c2)on1 | > 128 | 11.8 (≈ 4.62 µg/mL) | 0.4 (≈ 0.157 µg/mL) | – |
| CCOC(=O)c1cc(-c2ccccc2NC(=O)c2ccccc2)on1 | – | > 128 | > 128 | – |
| CCOC(=O)c1cc(-c2cccc(OCc3ccccc3Cl)c2)on1 | > 128 | 10.1 (≈ 3.61 µg/mL) | 0.9 (≈ 0.322 µg/mL) | – |
| CCOC(=O)c1cc(-c2cccc(Oc3cc(C(F)(F)F)nc4ccccc34)c2)on1 | – | – | – | MIC [1]: 0.95 µM (≈ 0.407 µg/mL) |
| CCOC(=O)c1cc(-c2cccc(OCc3cc(F)ccc3F)c2)on1 | > 128 | 23.7 (≈ 8.52 µg/mL) | 0.9 (≈ 0.323 µg/mL) | – |
| CCOC(=O)c1cc(COc2cc(C(F)(F)F)nc3c(C(F)(F)F)cccc23)on1 | – | – | – | MIC [1]: 0.9 µM (≈ 0.391 µg/mL) |

Reference: ChEMBL document CHEMBL1156795, “Rational design of 5-phenyl-3-isoxazolecarboxylic acid ethyl esters as growth inhibitors of Mycobacterium tuberculosis. a potent and selective series for further drug development” (J Med Chem, 2010)
